The values below come from the array DNA melting data of Ke et al. (doi:10.1101/2024.01.08.574731).

Data set [1] can be described thus: melting temperature; fluorescence melt of hairpins on a sequencing array, two-state fit, raised by 9.35 °C to match UV melts. The settings on record: sodium 0.088 M. In outline: (§1)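 Melting temperature and folding enthalpy were obtained by bootstrapped two-state fitting. Fits used Cy3 fluorescence of library hairpins with annealed Cy3 and quencher oligos on a sequenced MiSeq flow cell, imaged in 50 mM Na-HEPES pH 8.0, 25 mM NaCl in 2.5 °C steps up to 60 °C and normalised to pre-quench Cy3 and control constructs. Four replicates were combined by inverse-variance weighting, and fitted temperatures were raised by 9.35 °C to match UV melts.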

Data set [2] can be described thus: folding enthalpy; higher = less favourable; fluorescence melt of hairpins on a sequencing array, two-state fit. The settings on record: sodium 0.088 M. An outline of the steps:
as §1

Consider GACCAAACGAAAGTTGTC (((..(((....)))))), for which, in data set [1], the Tm came out at 31 °C. The folding enthalpy in data set [2] was -13.8 kcal/mol.

Regarding GACCAACCGAAAGGTGTC (((..(((....)))))), in data set [1], the Tm amounted to 35.5 °C. Also, the folding enthalpy in data set [2] is -13 kcal/mol.

For GACCAAGCGAAAGCTGTC (((..(((....)))))), the Tm in data set [1] was 37.2 °C. In data set [2], the folding enthalpy was -13.5 kcal/mol.

On to GACCAAGGAAACTTGGCC (.(((((....))))).), for which, in data set [1], the Tm worked out at 41.7 °C. Further, the folding enthalpy in data set [2] was -16.6 kcal/mol.

As for GACCAAGGAAACTTGGTC (((((((....))))))), the Tm in data set [1] came to 60.5 °C. Further, the folding enthalpy in data set [2] is -35.8 kcal/mol.

In the case of GACCACGAAAGTGGTGTC ((((((....)))..))), the Tm in data set [1] came to 55.4 °C. Also, the folding enthalpy in data set [2] was -12.2 kcal/mol.

As for GACCACGGAAACATGGCC (.(((.(....).))).), the Tm in data set [1] is 24.4 °C. Besides, in data set [2], the folding enthalpy is -9.89 kcal/mol.

On to GACCACGGAAACATGGTC (((((.(....).))))), for which the Tm in data set [1] was determined as 43.4 °C. The folding enthalpy in data set [2] is -35.5 kcal/mol.

GACCAGCGAAAGCTCGTC (((.(((....))).))): the Tm in data set [1] is 42.4 °C. Further, in data set [2], the folding enthalpy was -18.6 kcal/mol.

GACCAGGAAACTGGTC ((((((....)))))): the Tm in data set [1] was 63.4 °C. In data set [2], the folding enthalpy is -39 kcal/mol.

For the sequence GACCAGGGAAACCTGGCC (.(((((....))))).), the Tm in data set [1] stood at 45.5 °C. The folding enthalpy in data set [2] was -15.2 kcal/mol.

Consider GACCATGCGAAAGCAGTC (((..(((....)))))), for which the Tm in data set [1] is 30.2 °C. Further, the folding enthalpy in data set [2] was -10.6 kcal/mol.

For the sequence GACCATGGAAACACGGTC ((((.((....)).)))), the Tm in data set [1] was 42.5 °C. Besides, the folding enthalpy in data set [2] was -31.7 kcal/mol.

As to GACCATGGAAACATGGCC (.(((((....))))).), the Tm in data set [1] is 46 °C. Moreover, the folding enthalpy in data set [2] is -15.2 kcal/mol.

Take GACCCAACGAAAGTTGTC (((..(((....)))))): the Tm in data set [1] turned out to be 29 °C. In addition, the folding enthalpy in data set [2] is -10.5 kcal/mol.

In the case of GACCCACGAAAGTGAGTC (((.(((....))).))), in data set [1], the Tm came out at 51.2 °C. For the same sequence, the folding enthalpy in data set [2] is -31.2 kcal/mol.

In the case of GACCCCCGAAAGGGGTC (((.(((....)))))), the Tm in data set [1] amounted to 67.5 °C. Besides, the folding enthalpy in data set [2] was -19.9 kcal/mol.

Take GACCCCGAAAGGGGAGTC ((((((....)))..))): the Tm in data set [1] was found to be 44.6 °C. Also, the folding enthalpy in data set [2] was -9.87 kcal/mol.

With GACCCCGAAAGGGGGGTC ((((((....)))..))), in data set [1], the Tm is 67.4 °C. Further, the folding enthalpy in data set [2] was -13.3 kcal/mol.

In the case of GACCCCGAAAGGGTAGTC ((((((....)))..))), the Tm in data set [1] turned out to be 44.4 °C. Besides, the folding enthalpy in data set [2] was -15 kcal/mol.

Consider GACCCCGCGAAAGCGGTC (((..(((....)))))), for which the Tm in data set [1] was found to be 28 °C. Also, the folding enthalpy in data set [2] is -5.92 kcal/mol.

In the case of GACCCCGGAAACGAGGCC (.((.((....)).)).), the Tm in data set [1] was 27.5 °C. In addition, the folding enthalpy in data set [2] is -15 kcal/mol.

Consider GACCCCGGAAACGAGGTC ((((.((....)).)))), for which, in data set [1], the Tm is 48 °C. In addition, the folding enthalpy in data set [2] was -36.9 kcal/mol.

Turning to GACCCCGGAAACGGAGTC (((.(((....))).))), in data set [1], the Tm came out at 47.2 °C. Also, the folding enthalpy in data set [2] is -31.4 kcal/mol.

As for GACCCGCGAAAGCGCGTC (((.(((....))).))), the Tm in data set [1] came out at 47.8 °C. Moreover, in data set [2], the folding enthalpy was -21.9 kcal/mol.

For the sequence GACCCGGGAAACCAGGCC (.((.((....)).)).), the Tm in data set [1] is 24.7 °C. The folding enthalpy in data set [2] was -10.8 kcal/mol.

Take GACCCGGGAAACCAGGTC ((((.((....)).)))): the Tm in data set [1] is 45.8 °C. For the same sequence, the folding enthalpy in data set [2] is -27.5 kcal/mol.

For the sequence GACCCGGGAAACCGGACC (..((((....))))..), the Tm in data set [1] came to 30.3 °C. The folding enthalpy in data set [2] is -10.3 kcal/mol.

Consider GACCCGGGAAACTGGGTC (((((.(....).))))), for which, in data set [1], the Tm is 59.2 °C. The folding enthalpy in data set [2] is -37.3 kcal/mol.

As to GACCCTGAAAAGGGTC ((((((....)))))), in data set [1], the Tm is 67.5 °C. The folding enthalpy in data set [2] is -33.7 kcal/mol.

Regarding GACCGAGGAAACTCAGTC (((.(((....))).))), the Tm in data set [1] amounted to 34.4 °C. Also, the folding enthalpy in data set [2] is -21 kcal/mol.

As for GACCGCCGAAAGGCGTC (((.(((....)))))), the Tm in data set [1] stood at 45.4 °C. In addition, in data set [2], the folding enthalpy was -8.69 kcal/mol.

As for GACCGCGAAAGCGGCGTC ((((((....)))..))), the Tm in data set [1] was determined as 51.3 °C. Moreover, the folding enthalpy in data set [2] is -9.59 kcal/mol.

As for GACCGCGAAAGCGTGTC ((((((....))).))), the Tm in data set [1] was 63.5 °C. Moreover, the folding enthalpy in data set [2] was -21.2 kcal/mol.

Regarding GACCGGACGAAAGTCGTC (((..(((....)))))), the Tm in data set [1] was 37.1 °C. Further, in data set [2], the folding enthalpy was -12.1 kcal/mol.

Consider GACCGTACGAAAGTAGTC (((..(((....)))))), for which the Tm in data set [1] stood at 26.5 °C. In addition, the folding enthalpy in data set [2] was -13.1 kcal/mol.

Regarding GACCTAGGAAACTGGGTC ((((.((....)).)))), the Tm in data set [1] was 49.6 °C. For the same sequence, the folding enthalpy in data set [2] is -35 kcal/mol.

As to GACCTCCCGAAAGGGGTC (((..(((....)))))), in data set [1], the Tm was 40 °C. Besides, the folding enthalpy in data set [2] was -15.2 kcal/mol.

With GACCTCGGAAACAAGGTC (((((.(....).))))), the Tm in data set [1] worked out at 40.9 °C. Besides, the folding enthalpy in data set [2] is -32.1 kcal/mol.

In the case of GACCTCGGAAACGGGGTC ((((.((....)).)))), the Tm in data set [1] is 55.9 °C. For the same sequence, in data set [2], the folding enthalpy is -46.4 kcal/mol.

As to GACCTGACGAAAGTCGTC (((..(((....)))))), in data set [1], the Tm was determined as 35.9 °C. Further, the folding enthalpy in data set [2] was -9.44 kcal/mol.

GACCTGGGAAACCGGGTC ((((.((....)).)))): the Tm in data set [1] turned out to be 57.1 °C. Besides, in data set [2], the folding enthalpy is -44.8 kcal/mol.

Consider GACCTTACGAAAGTAGTC (((..(((....)))))), for which the Tm in data set [1] turned out to be 25.2 °C. The folding enthalpy in data set [2] is -11 kcal/mol.

Consider GACGAACGAAAGTTAGTC (((.(((....))).))), for which, in data set [1], the Tm stood at 49.9 °C. In addition, the folding enthalpy in data set [2] was -35.8 kcal/mol.

As to GACGAAGCGAAAGCTGTC (((..(((....)))))), the Tm in data set [1] was 45.4 °C. Further, the folding enthalpy in data set [2] was -16.7 kcal/mol.

Consider GACGACCCGAAAGGGGTC (((..(((....)))))), for which the Tm in data set [1] is 42.3 °C. The folding enthalpy in data set [2] is -10.1 kcal/mol.

For GACGACGAAAGTCTAGTC ((((((....)))..))), the Tm in data set [1] is 41.8 °C. The folding enthalpy in data set [2] was -23.8 kcal/mol.

As to GACGACGGAAACGTCACC (..((((....))))..), in data set [1], the Tm came out at 35.4 °C. For the same sequence, the folding enthalpy in data set [2] is -11.5 kcal/mol.

With GACGAGCGAAAGCTAGTC (((.(((....))).))), in data set [1], the Tm was 56.8 °C. Besides, in data set [2], the folding enthalpy was -31 kcal/mol.

As to GACGAGGGAAACCTTGTC (((.(((....))).))), the Tm in data set [1] came to 48.1 °C. Besides, the folding enthalpy in data set [2] was -31.4 kcal/mol.

On to GACGATACGAAAGTAGTC (((..(((....)))))), for which the Tm in data set [1] is 36.1 °C. Further, the folding enthalpy in data set [2] is -17 kcal/mol.

With GACGATCCGAAAGGAGTC (((..(((....)))))), the Tm in data set [1] turned out to be 39.8 °C. For the same sequence, in data set [2], the folding enthalpy was -22.1 kcal/mol.

As for GACGCAGGAAACCACGTC ((((..(....)..)))), the Tm in data set [1] was determined as 34.9 °C. The folding enthalpy in data set [2] was -16.3 kcal/mol.

GACGCAGGAAACTACGTC ((((.((....)).)))): in data set [1], the Tm is 43.5 °C. In addition, the folding enthalpy in data set [2] is -26.6 kcal/mol.
